# Screens from PubChem.
# Jurkat viability = cytotoxicity toward Jurkat T cells, primary screen, cytotoxicity control, cell-based, Jurkat E6.1, 60K MLSMR library; Jurkat E6.1 viability, ATP luminescence, 48 h; inhibition, % at 4 µM; 56,000 tested, 1.2% active;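 active = inhibition above the mean inhibition of all tested compounds plus 3 SD, cut at about 28% in these data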
# Her2 expr inh = inhibitors of Her2 protein expression, primary screen, SKBR-3 cells, AlphaScreen, 66K library | Receptor tyrosine-protein kinase erbB-2 (Homo sapiens), P04626 | SKBR-3 HER2 protein level, 18-24 h; stronger effect = lower value | HER2 level % of control, % at 10 µM | 65,000 tested, 0.69% active | AID 645, 2007;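 active = HER2 level under 5% of the carrier-only control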;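 note: 100% = DMSO carrier and 0% = 500 nM PU-H71 HSP90 inhibitor; lower value means stronger loss of Her2 protein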
# SK-BR-3 tox 24h = SK-BR-3 proliferation inhibitors, primary screen, cell-based, human, 24 h; SK-BR-3 viability, CellTiter-Glo ATP luminescence; stronger effect = lower value; viability, % at 10 µM; 41,000 tested, 0.47% active; AID 847, 2007;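 active = viability at or below the median of all test compounds minus 3 SD, in both replicates if run twice, cut at about 45% in these data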;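 note: 100% = median untreated cell wells and 0% = median positive control drug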
# HEK293 NFkB inh = inhibitors of PMA/ionomycin-induced NF-kB reporter, primary screen, antigen receptor NF-kB inhibitor project, cell-based, HEK-293 luciferase reporter, luminescence; HEK-293 NF-kB luciferase reporter; AID 465, 2006; 62,000 tested, 0.21% active; inhibition, % at 3 µM;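 active = inhibition above the mean of all tested compounds plus 3 SD, cut at about 40% in these data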;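 note: 0% = stimulated DMSO wells and 100% = 10 µM reference inhibitor 5653914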
#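 Reagent: PMA plus ionomycin mix as NF-kB-activating stimulus. Assay system: NF-kB luciferase reporter HEK-293 cells. Technique: luminescence from luciferase substrate reagent. Incubation: 1 h compound pre-incubation, 16 h PMA/ionomycin at 37 °C. Benchmarks: DMSO only as uninhibited control, 10 µM reference inhibitor as full inhibition. Repeats: tested once.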
# Starred values were filed as active, the others as inactive; . = no result given. Rows were chosen to be rich in hits. Some 2% of all compounds tested hit in one or more screens of this group.
SMILES,Jurkat viability,Her2 expr inh,SK-BR-3 tox 24h,HEK293 NFkB inh
Cc1cc(C(=O)CSc2nnc(-c3cccc(F)c3)n2N)c(C)n1Cc1ccc2c(c1)OCO2,37*,48,.,16
Fc1ccc(Br)cc1C1C=C(c2cccnc2)Nc2ncnn21 (stereo unspecified),39*,76,.,4
O=c1[nH]c(Nc2nc3ccccc3o2)nc2c1CCCC2,-4,-3.3*,.,-53
COc1ccc2c(c1OC)C(=O)OC2Nc1ccccn1 (stereo unspecified),11,65,96,16
Oc1c(C(Nc2ccccn2)c2ccccn2)ccc2cccnc12 (stereo unspecified),5,63,.,11
CN1CCN(CC(=O)N2CCn3c4c(c5cc(C6CCCCC6)ccc53)CCCC42)CC1 (stereo unspecified),6,-16*,.,-1
COc1ccc(C2=NOC(C(=O)NCc3ccc(F)cc3)C2)cc1OC (stereo unspecified),93*,71,.,33
Cc1ccc(C2C(C#N)=C(N)Oc3c2sc2ccccc32)o1 (stereo unspecified),-5,6,.,2
Cn1nnnc1SCC(=O)Nc1c(Cl)cccc1Cl,0,-20*,.,15
CCc1nnc2n1N=C(c1ccc(-c3cc(Cl)ccc3Cl)o1)CS2,.,70,84,23
CC(CN1CCCCC1)OC(=O)c1cc2ccccc2o1 (stereo unspecified),0,94,99,12
CCc1nc(SCC(=O)Nc2ccnc3ccccc23)n[nH]1,4,101,109,8
Cc1ccc(O)c(NC(=O)CCC2CCCCC2)c1,39*,96,109,-7
O=C(O)CCc1nn2cc(-c3ccccc3)nc2[nH]c1=O,.,-19*,88,.
CC(C)Oc1ccccc1C1CC(=O)Nc2cc3c(cc21)OCCO3 (stereo unspecified),98*,66,80,16
Cn1c(=O)cc(OCCCC(=O)NCc2ccccn2)c2ccccc21,-7,115,.,9
Cc1cc(C)n(-c2nc3ccccc3c(=O)n2OCc2ccc(F)cc2)n1,-6,62,40*,11
O=C1C(=O)N(CCCn2ccnc2)C(c2cccnc2)/C1=C(/O)c1ccccc1 (stereo unspecified),.,108,86,8
CCc1nnc(NC(=O)c2ccc(S(=O)(=O)N(CC(C)C)CC(C)C)cc2)o1,94*,84,90,25
COc1cc(C2=NOC(C(=O)NCc3ccc(F)cc3)C2)cc(OC)c1OC (stereo unspecified),96*,111,.,30
O=C1NC(=O)C2(COC3(CCCC3)OC2)S1,6,98,104,4
CCOC(=O)C(C)Oc1cccc2c(=O)n(CC(=O)Nc3ccc4c(c3)OCCO4)ccc12 (stereo unspecified),-3,69,.,1
Cc1c(S(=O)(=O)N2CCN(C(=O)c3ccco3)CC2)c(=O)n(C)c(=O)n1C,-1,71,.,5
Cn1c(=O)oc2cc(S(=O)(=O)N3CCCc4ccccc43)ccc21,91*,35,.,8
Cn1nnnc1SCC(=O)Nc1ccc(Oc2ccc(Cl)cc2)cc1,51*,94,90,4
SMILES,Jurkat viability,Her2 expr inh,SK-BR-3 tox 24h,HEK293 NFkB inh
COc1cc(NC(=O)c2cccc3c2C(=O)N(Cc2cccnc2)C3)cc(OC)c1OC,-6,94,.,58*
COc1cccc(/C=N/n2c(C)c3c(C)nnc(C)c3c2C)c1O,-3,91,99,18
CN(C)S(=O)(=O)c1ccc(C(=O)Nc2nc(-c3cccs3)cs2)cc1,36*,68,.,1
O=C(CN1C(=O)C2C3C=CC(C3)C2C1=O)NCCN1CCCc2ccccc21 (stereo unspecified),1,120,102,23
Cc1nn2c(-c3ccncc3)nnc2c2ccccc12,8,98,85,-9
Cc1nn2c(-c3ccco3)nnc2c2ccccc12,8,-1.1*,125,9
COc1ccc(OCc2cccc(C(=O)O)c2)cc1,12,104,92,94*
O=C(CCN1C(=O)c2ccccc2C1=O)N1CCC(c2ccccc2)C1 (stereo unspecified),-1,66,97,10
CCOC(=O)Cn1c2c(c(=N)c3c1CCC3)CCC2,10,123,99,8
CCn1c(=O)c(C(=O)Nc2nc3ccccc3[nH]2)c(O)c2ccccc21,29*,0.9*,.,21
